# Screening data: PubChem, several laboratories
# Hep lipid drop: modulators of hepatic lipid droplet formation; AML12 mouse hepatocytes, oleate lipid droplets, BODIPY imaging; inhibition, % at 6.5 µM; 240,000 compounds, 0.4% hits; AID 1656;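 active means lipid droplet intensity inhibited by at least 50%, with more than 500 cells counted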
#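 Test system: AML12 mouse liver cells; schedule: overnight exposure; technique: high-content imaging of BODIPY-stained droplets and DAPI nuclei; read-out: % inhibition of corrected integrated BODIPY droplet signal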
# pCIP destab: p/CIP protein destabilization | Q05BA5 | F442A p/CIP-EGFP cells, EGFP fluorescence, 16 h | decrease of EGFP signal, % at 10 µM | 290,000 compounds, 0.01% hits | AID 1984;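 active means EGFP signal decrease of at least 30% at 10 µM or well 3 SD below plate mean, unless failing retest; inactive means the rest, including hits failing retest or dose response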
# Mdm2 ligase inh: inhibitors of human Mdm2 E3 ubiquitin ligase; 210,000 compounds, 0.11% hits; signal enhancement, % at 5 µM; cell-based MDM2 ubiquitination luciferase reporter, 2 h; 0 = plate control, 100 = twice control, blank-subtracted;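 active means signal enhancement of 30% or more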;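 further: luminescence tracks abundance of the self-degrading MDM2-luciferase fusion protein; higher signal means inhibition of MDM2 E3 ligase activity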
# Target sequence (Q00987 whole entry, looked up, the tested form may be a part): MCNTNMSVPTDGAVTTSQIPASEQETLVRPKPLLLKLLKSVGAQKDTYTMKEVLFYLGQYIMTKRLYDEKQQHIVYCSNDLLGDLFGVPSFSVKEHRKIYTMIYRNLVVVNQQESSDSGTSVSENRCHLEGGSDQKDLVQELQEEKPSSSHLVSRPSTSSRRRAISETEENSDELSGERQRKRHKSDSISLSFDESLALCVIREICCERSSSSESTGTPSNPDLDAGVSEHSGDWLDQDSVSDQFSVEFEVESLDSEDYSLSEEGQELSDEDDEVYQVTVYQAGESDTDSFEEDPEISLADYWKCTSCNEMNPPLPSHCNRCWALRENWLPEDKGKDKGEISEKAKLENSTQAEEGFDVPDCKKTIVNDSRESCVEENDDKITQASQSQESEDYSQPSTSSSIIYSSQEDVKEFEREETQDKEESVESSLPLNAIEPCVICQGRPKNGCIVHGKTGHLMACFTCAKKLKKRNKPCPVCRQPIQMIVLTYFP
#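 Assay system: stable mammalian line carrying autodegrading MDM2–luciferase fusion reporter; amount: 2000 cells seeded into each well; buffer or medium: DMEM; benchmarks: plate control and blank wells; signal: luciferase luminescence; timing: 2 h compound exposure at 37 °C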
# * = called active by the depositor; . = no result shown. The sample as a whole holds a higher share of hits than the screen did.
SMILES,Hep lipid drop,pCIP destab,Mdm2 ligase inh
O=S(=O)(Cc1ccc(Cl)cc1)NCc1cccnc1,-8,-5,-12
C=CCn1c(=NC(=O)c2ccc(S(=O)(=O)N3CCCc4ccccc43)cc2)sc2cc(S(N)(=O)=O)ccc21,-2,-11,16
COc1ccc(C2C(C(=O)N3CCCC3)c3cc(OC)c(OC)cc3C(=O)N2C)cc1OC (centres undefined),-14,-10,-4
CCOc1ccc(NS(=O)(=O)c2ccc(OCC(=O)N3CCCC3)cc2)cc1,-6,-6,-15
O=C(/C=C/c1cccnc1)/C=C/c1cccnc1,2,-29,39*
CCOc1ccc(CNC(=S)Nc2ccccc2)cc1Cl,1,11,.
CCOc1cc(/C=C(\C#N)C(=O)Nc2ccccc2C(=O)O)ccc1OC(=O)c1ccc(C)cc1,2,-10,.
CCCCS(=O)(=O)/C=C\C=C/S(=O)(=O)CCCC,-7,-38,31*
CCC/C(=N\NC(=O)C1CCCC1)c1ccccc1,25,3,.
COc1ccc(C2C(C(=O)N3CCN(C)CC3)c3cc(OC)c(OC)cc3C(=O)N2C)cc1 (centres undefined),2,1,31*
Cc1c(N2C(=O)CS/C2=N\N=C\c2ccc(Br)cc2)c(=O)n(-c2ccccc2)n1C,.,3,-10
C=CCNC(=S)Nc1sc2c(c1C#N)CCCC2,28,0,-4
Cc1cccc(N2CCN(C(=O)CCC(=O)N3Cc4ccccc4Oc4ncccc43)CC2)c1C,-38,6,.
CCOC(=O)C1CCCN(C(=O)c2ccc(CNc3c(N4CCC(C)CC4)c(=O)c3=O)cc2)C1 (centres undefined),-2,-3,92*
CCOCCCNc1nc2c(C)cccn2c(=O)c1/C=C1\SC(=S)N(CC(C)C)C1=O,.,-153,1
COc1cc(C(=O)Nc2nc(-c3ccc(C)cc3)cs2)ccc1OCC(=O)N1CCOCC1,88*,-22,-11
CN(C)c1ccc(C(c2ccc(N(C)C)cc2)c2ccc([N+](=O)[O-])cc2)cc1,4,3,-10
Cc1cc2ncn(C(=O)N3CCC(C)CC3)c2cc1C,-8,-15,38*
CCOc1cc(/C=C(\C#N)C(=O)Nc2ccccc2[N+](=O)[O-])ccc1OCc1cccc2ccccc12,30,30*,-8
COc1ccc(Br)cc1/C=C/C(=O)Nc1ccc2ccccc2c1,52*,-12,-4
CCOc1ccc(CCNC(=O)Cn2ccc3ccccc3c2=O)cc1OCC,50*,-3,-2
O=C(Nc1nc(-c2ccccc2)cs1)C1CCCCN1S(=O)(=O)c1ccccc1 (centres undefined),41,46,-11
COc1cc2ncnc(NCc3ccc(F)cc3)c2cc1OC,.,-9,.
CCOC(=O)/C=C/C(=O)Nc1ccccc1-c1ccccc1NC(=O)/C=C/C(=O)OCC,-23,-4,39*
C#CC(=O)N(c1cccc(OC)c1)C(C(=O)NC1CCCC1)c1cccs1 (centres undefined),.,1,-47
SMILES,Hep lipid drop,pCIP destab,Mdm2 ligase inh
O=C(CSc1nc2ccccc2[nH]1)N1c2ccccc2Sc2ccccc21,7,6,2
O=C(CN1CCCCC1)Nc1c2c(nc3ccccc13)N(c1ccccc1)CC2,-5,-34,-44
CC(=O)N1c2ccc(S(=O)(=O)NCC3CCC(C(=O)N4CCCC(C)C4)CC3)cc2CC1C (centres undefined),-2,-7,.
CC(=O)c1ccc(N2CCN(S(=O)(=O)c3ccc4c5c3CC(=O)N5CC(C)S4)CC2)cc1 (centres undefined),-5,-19,.
O=C(Nc1ccc(S(=O)(=O)Nc2ccccc2)cc1)c1ccc(CN2CCOCC2)cc1,-14,-5,-31
COc1cccc(-c2cc(C(=O)N3CCN(C(=O)c4ccco4)CC3)[nH]n2)c1,10,11,.
COc1cc2c(cc1NC(=O)CSc1ccc(C)cc1)oc1ccccc12,.,5,-3
Oc1[nH]c2ccccc2c1N=NC(=S)N1CCOCC1,.,-1,31*
O=C(NCc1ccc2c(c1)OCO2)c1cc(-c2ccccn2)nc2ccccc12,58*,-15,-22
Cc1c(C(c2ccc(O)cc2)c2c(C)n(C)n(-c3ccccc3)c2=O)c(=O)n(-c2ccccc2)n1C,5,8,-6
CCc1c(C)sc2nc(C(C)C)nc(SCC(=O)N3CCc4ccccc4C3)c12,-67,-42,-13
COc1ccc(Cl)c2sc(N(Cc3cccnc3)C(C)=O)nc12,-15,8,.
N/C(CSc1ncccc1C(F)(F)F)=N\O,1,4,-12
COc1cc2ncnc(NCc3ccccc3C)c2cc1OC,46,-11,-6
Cc1ccc(-c2nnn(CC(=O)N(c3cccc(F)c3)C(C(=O)NC(C)(C)C)c3ccco3)n2)o1 (centres undefined),2,-6,-1
CCC(=O)N1N=C(c2cccs2)CC1c1ccc(OC)cc1 (centres undefined),-2,-8,.
Cc1cc2c(cc1C)N(C(=O)CSC1=NCCS1)C(C)(C)c1ssc(=S)c1-2,67*,-11,1
O=C(NC1CCCCC1)C(c1cccnc1)N(C(=O)c1ccc(Cl)nc1)C1CCCCC1 (centres undefined),5,10,46*
COc1ccc(CCNC(=O)c2ccc3ccccc3n2)cc1OC,2,-2,1
COc1ccc(NC(=O)CSc2nc3ccccc3nc2N2CCCC2)cc1,50*,-3,.
COc1ccc(-c2[nH]nc3c2C(c2ccsc2)C(C#N)=C(N)O3)cc1 (centres undefined),.,-9,-12
CCOc1ccc(NC(=O)CCN2CCN(S(=O)(=O)c3cc(Cl)ccc3OC)CC2)cc1,-26,3,-14
COC(=O)c1sc2cc([N+](=O)[O-])cc(SCC(C)C)c2c1N,56*,-26,13
CCOC(=O)[C@@H]1[C@H]2COc3ccc(Br)cc3[C@@H]2N2C(=O)N(c3cccc(F)c3)C(=O)[C@@]12C,-2,1,.
COc1ccc(C(=O)CSc2nnc(CNC(=O)c3ccccc3)n2C)cc1,-7,-13,.
SMILES,Hep lipid drop,pCIP destab,Mdm2 ligase inh
Cc1cccc2sc(NC(=O)CN(C)S(=O)(=O)c3ccc(Br)s3)nc12,35,4,-7
CCC(NC(=O)Nc1nnc(C(F)(F)F)s1)(C(F)(F)F)C(F)(F)F,.,30*,-12
CCOCCCNc1nc2c(C)cccn2c(=O)c1/C=C1\SC(=S)N(C(C)CC)C1=O (centres undefined),86*,-877,-16
CN1C(=O)c2ccc(NC(=O)C3CC3)cc2C1=O,2,6,.
Cc1ccc(NC(=O)c2nc[nH]c2C(=O)NCC(=O)OC(C)(C)C)cc1,1,3,-9
COc1cc(C(=O)Nc2nc(-c3ccc(F)cc3)cs2)ccc1OCC(=O)N1CCOCC1,61*,-9,-9
CCOc1ccc(/C=N/Nc2ccc(C(F)(F)F)cc2[N+](=O)[O-])cc1O,74*,-11,-5
COc1ccccc1NC(=O)CCCN1C(=O)C2CC=CCC2C1=O (centres undefined),13,4,.
CN1C(C(=O)NCCc2cccs2)CC2Cn3c(nc4cc5ccccc5cc43)C21 (centres undefined),0,-5,11
O=C(CCn1c(=S)oc2ccccc21)Nc1ccccc1Br,-1,-12,.
